The nature of series [1]: Inhibition of phenylephrine-induced contractions in dog femoral vein after 15 to 20 mins post phenylephrine-induced contraction. The series is classed as functional, tissue-based, Canis lupus familiaris.
Series [2] in a line: Volume of distribution at steady state in iv dosed Wistar rat after 24 hrs by LC-MS analysis. The series is classed as ADME, organism-based. The settings on record: in vivo, read-out: Vdss. In outline: (§1)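 Male Wistar rats and female beagle dogs. iv in plasma/DMSO (rat) or H2O/PEG 400/EtOH (dog). Oral gavage in H2O/PEG 400/EtOH for both. Rats jugular-catheterised ≥1 d before dosing. Usually >10 blood samples, at least two after 24 h. Plasma quantified by LC-MS with internal standard. CL, t1/2, Vss and F calculated from plasma curves. Blood clearance via blood/plasma ratio (20 min blood incubation).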

Series [3] in a line: Terminal half life in iv dosed Wistar rat blood after 24 hrs by LC-MS analysis. The series is classed as ADME, organism-based. The settings on record: whole blood, read-out: beta t1/2 (converted). In outline:
as §1

The nature of series [4]: Oral bioavailability in Wistar rat administered via oral gavage after 24 hrs by LC-MS analysis. The series is classed as ADME, organism-based. The conditions noted are these: in vivo. In outline: as §1
The nature of series [5]: Oral bioavailability in Beagle dog administered via oral gavage after 24 hrs by LC-MS analysis. The format is ADME, organism-based, Canis lupus familiaris. The conditions noted are these: in vivo. Put shortly: as §1
In another series the target is T1, Cytochrome P450 2C8 (Homo sapiens, UniProt P10632).
T1 sequence (P10632 whole entry): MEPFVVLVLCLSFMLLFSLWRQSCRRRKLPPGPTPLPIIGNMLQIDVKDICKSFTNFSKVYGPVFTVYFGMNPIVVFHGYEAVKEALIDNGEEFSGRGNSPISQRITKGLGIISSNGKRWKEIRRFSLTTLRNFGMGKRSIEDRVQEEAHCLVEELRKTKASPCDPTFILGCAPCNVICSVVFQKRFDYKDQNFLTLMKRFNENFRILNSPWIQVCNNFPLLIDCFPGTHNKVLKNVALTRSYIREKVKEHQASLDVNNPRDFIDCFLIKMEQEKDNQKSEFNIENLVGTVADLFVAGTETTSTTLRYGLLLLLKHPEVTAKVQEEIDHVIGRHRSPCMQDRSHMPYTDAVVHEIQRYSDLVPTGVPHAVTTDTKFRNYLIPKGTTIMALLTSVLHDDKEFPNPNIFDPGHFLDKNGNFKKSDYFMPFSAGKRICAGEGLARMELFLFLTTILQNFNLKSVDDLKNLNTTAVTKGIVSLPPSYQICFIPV
Kind of series: Inhibition of human liver microsomes CYP2C8 using amodiaquine as substrate. The series is classed as ADME. For orientation: Microsomes from liver hold many membrane-bound enzymes, among them those of drug oxidation.

In the next series the target is Cytochrome P450 2C19 (Homo sapiens, UniProt P33261). Kind of series: Inhibition of human liver microsomes CYP2C19 using S-mephenytoin as substrate. The series is classed as ADME.
The next series concerns the target Cytochrome P450 2D6 (Homo sapiens, UniProt P10635). Kind of series: Inhibition of human liver microsomes CYP2D6 using dextromethorphan as substrate. The format is ADME.
In a further series the target is Cytochrome P450 3A4 (Homo sapiens, UniProt P08684). Nature of the series: Inhibition of human liver microsomes CYP3A4 using midazolam as substrate preincubated with compound followed by substrate addition. The series is classed as ADME.
Series [6] in a line: Drug metabolism in human hepatocytes assessed as CYP-mediated methyl 4,6-diamino-2-(5-fluoro-1H-pyrazolo[3,4-b]pyridin-3-yl)pyrimidin-5-ylcarbamate metabolite formation. The series is classed as ADME, cell-based.
For the next series, the species on record is Homo sapiens. Nature of the series: Stimulation of sGC (unknown origin) using alpha-[32P]-GTP as substrate assessed as increase in [32P]-cGMP formation at 100 uM in presence of sGC inhibitor ODQ. Put shortly:
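Purified recombinant sGC (0.2 μg/mL) assayed by [32P]-cGMP formation from α-[32P]-GTP, with 200 μM GTP, 3 mM Mn2+/Mg2+ and 1 mM cGMP. Substrate turnover kept <10%. DMSO ≤1% (v/v). ODQ present. Activity expressed as x-fold over basal. Duplicates, repeated five times.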

A short description of series [7]: Stimulation of rat sGC expressed in CHO cells using GTP as substrate assessed as increase in cGMP formation treated for 6 mins in presence of 30 nM SNAP by luminescence assay. The format is cell-based. Put shortly: (§2)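 CHO reporter cells overexpressing sGC, cultured 1 or 2 d, then loaded 3 h with coelenterazine in calcium-free Tyrode. Compound serial dilutions applied 6 min. Calcium added (final 3 mM) and luminescence read for 40 s by CCD camera. SNAP co-applied at 30 or 100 nM where stated. ODQ condition: 10 μM ODQ pretreatment for 3 h.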

A short description of series [8]: Stimulation of rat sGC expressed in CHO cells using GTP as substrate assessed as increase in cGMP formation treated for 6 mins in presence of 100 nM SNAP by luminescence assay. The series is classed as cell-based. In outline:
as §2

Series [9] can be described thus: Stimulation of rat sGC expressed in CHO cells using GTP as substrate assessed as increase in cGMP formation treated for 6 mins in presence of sGC inhibitor ODQ by luminescence assay. The series is classed as cell-based. In outline:
as §2

A further series deals with Aorta. Nature of the series: Inhibition of phenylephrine-induced contractions in Chinchilla rabbit aortic rings administered at the beginning of the last resting period of 28 mins. The format is functional. The settings on record: Oryctolagus cuniculus.
The subject of series [10] is Heart. Nature of the series: Antihypertensive activity in Wistar Langendorff-perfused heart rat model assessed as reduction in coronary perfusion pressure administered for 20 mins. The format is functional, tissue-based. In outline:
(§3)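 Male Wistar rats (200−250 g) anesthetized with Narcoren 100 mg/kg ip. Excised heart Langendorff-perfused at constant flow 10 mL/min with Krebs−Henseleit buffer gassed with 95% O2/5% CO2. Values expressed as relative change from baseline before compound application.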

Series [11] has as its system Heart. Nature of the series: Cardiotoxicity in Wistar rat assessed as effect on contractility administered for 20 mins. The format is toxicity, tissue-based. In outline: as §3
Series [12] deals with Rattus norvegicus. Kind of series: Antihypertensive activity in L-NAME-treated renin transgenic rat co-expressing RenTG(mRRen2)27 assessed as reduction in plasma ANP levels at 3 to 10 mg/kg administered qd via oral gavage up to 21 days. The format is functional, organism-based. In outline:
(§4)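 Male RenTG(mRRen2)27 rats, 8 weeks old, given L-NAME in drinking water (50 mg/L) throughout. Randomised to placebo (2 mL/kg qd, n = 20) or 3 and 10 mg/kg/day po by gavage qd (n = 15 per group). Tail-cuff blood pressure on day 0, 7, 14 and 21. Plasma taken at day 22 end. Unpaired t test, mean ± SEM.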

The subject of series [13] is Rattus norvegicus. Kind of series: Antihypertensive activity in L-NAME-treated renin transgenic rat co-expressing RenTG(mRRen2)27 assessed as reduction in Kim-1 expression at 3 to 10 mg/kg administered qd via oral gavage up to 21 days. The format is functional, organism-based. In outline: as §4
Series [14] has as its system Rattus norvegicus. Kind of series: Antihypertensive activity in L-NAME-treated renin transgenic rat co-expressing RenTG(mRRen2)27 assessed as reduction in osteopontin expression at 3 to 10 mg/kg administered qd via oral gavage up to 21 days. The format is functional, organism-based. In outline: as §4
The subject of series [15] is Rattus norvegicus. Kind of series: Antihypertensive activity in L-NAME-treated renin transgenic rat co-expressing RenTG(mRRen2)27 assessed as reduction in proteinuria administered qd via oral gavage up to 21 days. The series is classed as functional. In outline:
as §4

Series [16] has as its system Rattus norvegicus. Nature of the series: Effect on mortality in L-NAME-treated renin transgenic rat co-expressing RenTG(mRRen2)27 assessed as survival rate at 3 mg/kg administered qd via oral gavage up to 21 days (reference value: 25%). The format is functional. The conditions noted are these: 504 h.
Series [17] relates to Rattus norvegicus. Nature of the series: Effect on mortality in L-NAME-treated renin transgenic rat co-expressing RenTG(mRRen2)27 assessed as survival rate at 10 mg/kg administered qd via oral gavage up to 21 days (reference value: 25%). The format is functional. The settings on record: 504 h.

Molecules are shown by their SMILES. The source made the active and inactive calls. The rule behind the calls is not given here. Bounds are passed on as bounds.

Cytochrome P450 3A4, sequence (P08684 whole entry): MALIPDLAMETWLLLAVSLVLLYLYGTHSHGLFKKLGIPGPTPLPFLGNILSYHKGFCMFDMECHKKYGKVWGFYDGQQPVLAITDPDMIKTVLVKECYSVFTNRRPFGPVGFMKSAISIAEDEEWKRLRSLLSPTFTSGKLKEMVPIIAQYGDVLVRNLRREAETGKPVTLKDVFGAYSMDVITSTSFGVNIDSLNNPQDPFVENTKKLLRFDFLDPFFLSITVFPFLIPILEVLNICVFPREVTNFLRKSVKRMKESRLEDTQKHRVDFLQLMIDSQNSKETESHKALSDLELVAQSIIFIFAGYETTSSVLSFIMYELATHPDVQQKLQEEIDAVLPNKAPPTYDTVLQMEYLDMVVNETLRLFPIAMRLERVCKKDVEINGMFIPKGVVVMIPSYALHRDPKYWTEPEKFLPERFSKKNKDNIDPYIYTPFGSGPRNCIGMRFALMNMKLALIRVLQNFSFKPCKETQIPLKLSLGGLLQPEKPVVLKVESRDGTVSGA
Cytochrome P450 2D6, sequence (P10635 whole entry): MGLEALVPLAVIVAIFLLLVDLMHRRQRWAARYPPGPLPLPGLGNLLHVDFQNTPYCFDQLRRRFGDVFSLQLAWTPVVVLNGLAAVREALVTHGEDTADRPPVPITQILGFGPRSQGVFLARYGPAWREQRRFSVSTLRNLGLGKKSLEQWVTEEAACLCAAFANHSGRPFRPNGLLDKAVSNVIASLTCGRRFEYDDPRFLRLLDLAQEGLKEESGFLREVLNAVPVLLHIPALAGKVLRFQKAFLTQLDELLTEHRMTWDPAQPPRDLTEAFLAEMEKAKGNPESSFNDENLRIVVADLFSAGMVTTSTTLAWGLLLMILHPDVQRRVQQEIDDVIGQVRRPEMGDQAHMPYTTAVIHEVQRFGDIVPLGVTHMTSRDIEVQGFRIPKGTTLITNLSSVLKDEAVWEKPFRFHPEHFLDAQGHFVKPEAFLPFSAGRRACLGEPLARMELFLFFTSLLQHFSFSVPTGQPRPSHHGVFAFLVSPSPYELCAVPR
Cytochrome P450 2C19, sequence (P33261 whole entry): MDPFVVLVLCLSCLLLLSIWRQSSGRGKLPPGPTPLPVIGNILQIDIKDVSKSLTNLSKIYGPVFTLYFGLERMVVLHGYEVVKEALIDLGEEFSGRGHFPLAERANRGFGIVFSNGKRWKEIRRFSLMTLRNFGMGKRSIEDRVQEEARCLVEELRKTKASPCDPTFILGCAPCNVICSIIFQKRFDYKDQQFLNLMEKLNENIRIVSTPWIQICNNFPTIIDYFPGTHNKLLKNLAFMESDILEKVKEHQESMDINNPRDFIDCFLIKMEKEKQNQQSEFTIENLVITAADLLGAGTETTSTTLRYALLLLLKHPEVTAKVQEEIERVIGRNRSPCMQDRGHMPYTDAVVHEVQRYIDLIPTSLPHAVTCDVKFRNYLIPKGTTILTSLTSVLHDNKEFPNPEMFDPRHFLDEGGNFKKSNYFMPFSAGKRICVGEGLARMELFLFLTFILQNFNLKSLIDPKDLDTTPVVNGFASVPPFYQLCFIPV

Usually IC50 stands for the point on the concentration scale where inhibition reaches its midpoint. A word on the bioavailability: it is the share of a dose that reaches the circulation, judged against a reference dose that is usually intravenous. By EC50 is commonly meant the concentration at which the effect is half-maximal. `COC(=O)Nc1c(N)nc(-c2nn(Cc3ccccc3F)c3ncc(F)cc23)nc1N` [VERICIGUAT]: the IC50 is 3.07 µM in series [1]; over 50 µM at Cytochrome P450 2C8; over 50 µM at Cytochrome P450 2C19; over 50 µM at Cytochrome P450 2D6; over 50 µM at Cytochrome P450 3A4; 0.692 µM in the series with Aorta. In series [2], the Vd amounted to 1 L/kg. The half-life in [3] is 3.4 h. Further, the bioavailability in series [4] was 65%; in series [5], 75%. The Drug metabolism result in series [6] is “Metabolite_Detected”. Also, in the series listed under Homo sapiens, the outcome was inactive. In addition, the half-maximal effective concentration (EC50) came to 0.039 µM in series [7], 0.0106 µM in series [8] and 0.256 µM in series [9]. Besides, the Activity result in the series with Heart [10] was “Dose-dependent effect”; with Heart [11], “Non-Toxic”; in the series on Rattus norvegicus [15] it was “Dose-dependent effect”. Besides, the outcome in the series on Rattus norvegicus [12], in the series on Rattus norvegicus [13] and in the series with Rattus norvegicus [14] was Active. Further, the survival at 3 mg/kg in the series on Rattus norvegicus [16] is 70%. Further, the survival at 10 mg/kg in the series on Rattus norvegicus [17] stood at 90%.

Values taken from ChEMBL document CHEMBL4014344, “Discovery of the Soluble Guanylate Cyclase Stimulator Vericiguat (BAY 1021189) for the Treatment of Chronic Heart Failure” (J Med Chem, 2017).
